Assay results reported in ChEMBL document CHEMBL2331102 (Bioorg Med Chem, 2013).
pIC50: −log10 of the molar value. Values after ≈ are worked out from the molar mass of the structure shown. Active and inactive are the calls of the source. The calls are words filed in the database; no cut-off is given here.

Tests used:
[1] = Selectivity index, ratio of IC50 for rat L6 cells to IC50 for Trypanosoma cruzi Tulahuen TcVI extracellular trypomastigotes forms; assay type: toxicity, cell-based; conditions: read-out: Ratio IC50
Summary of the method: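 Ratio of the L6 myoblast cytotoxicity IC50 to the IC50 against β-galactosidase-expressing T. cruzi Tulahuen TcVI.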

L6 = assay: Cytotoxicity against rat L6 cells after 72 hrs by Alamar Blue assay; assay type: cell-based; conditions: L6, 72 h
Summary of the method: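 Counter-screen for cytotoxicity in uninfected L6 rat skeletal muscle myoblasts, with IC50 recorded in µM.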

Trypanosoma cruzi [2] = assay: Antitrypanosomal activity against Trypanosoma cruzi Tulahuen TcVI extracellular trypomastigotes forms transfected with beta-galactosidase gene infected in rat L6 cells assessed as inhibition of parasite growth after 4 days; assay type: functional, organism-based; conditions: L6, 96 h
Summary of the method: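 L6 rat skeletal myoblasts were infected with extracellular trypomastigotes of β-galactosidase-transfected T. cruzi Tulahuen TcVI. After 48 h to establish infection, compound was added and incubation continued 4 days, exposing trypomastigote and intracellular amastigote forms.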

CYP3A4/5 = CYP3A4/5 (Homo sapiens, UniProt P08684+P20815); assay: Inhibition of CYP3A4/5 in human liver microsomes assessed as reduction in testosterone-beta-hydroxylation; assay type: ADME, Microsome; conditions: probe testosterone
Summary of the method: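 CYP3A4 inhibition measured as inhibition of testosterone β-hydroxylation, reported as IC50 (µM).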

[3] = Kinetic solubility of the compound at pH 6.5 phosphate buffer by nephelometric analysis; assay type: physicochemical; conditions: read-out: Kinetic_solubility
Summary of the method: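 Kinetic solubility in phosphate buffer at pH 6.5, determined by nephelometry and reported in µg/mL.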

Mus musculus [4] = assay: AUC (0 to 7.5 hrs) in Swiss mouse at 50 mg/kg, po; assay type: ADME, organism-based, Plasma; design: time < 7.5 hr, dose 50 mg/kg, route oral; conditions: in vivo
Summary of the method: (§1)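 Non-infected male Swiss outbred mice received single oral gavage doses of 20, 50 and 100 mg/kg. […] Full-scan LC-MS was run on selected plasma samples to identify metabolites.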

[5] = Apparent half life in Swiss mouse at 20 to 100 mg/kg, po; assay type: ADME, organism-based; design: dose 20-100 mg/kg, route oral; conditions: in vivo, read-out: t1/2(app) (converted); summary of the method: as §1
Mus musculus [6] = assay: AUC (0 to 7.5 hrs) in Swiss mouse at 100 mg/kg, po; assay type: ADME, organism-based, Plasma; design: time < 7.5 hr, dose 100 mg/kg, route oral; conditions: in vivo; summary of the method: as §1
Mus musculus [7] = assay: Toxicity in Swiss mouse at 20 to 100 mg/kg, po; assay type: organism-based; design: dose 20-100 mg/kg, route oral; conditions: in vivo; summary of the method: as §1
Mus musculus [8] = assay: AUC (0 to 7.5 hrs) in Swiss mouse at 20 mg/kg, po; assay type: ADME, organism-based, Plasma; design: time < 7.5 hr, dose 20 mg/kg, route oral; conditions: in vivo; summary of the method: as §1
[9] = Tmax in Swiss mouse at 20 to 100 mg/kg, po; assay type: ADME, organism-based; design: dose 20-100 mg/kg, route oral; conditions: in vivo; summary of the method: as §1
Trypanosoma cruzi [10] = assay: Antitrypanosomal activity against Trypanosoma cruzi Tulahuen TcVI infected in Swiss mouse model of Chagas disease assessed as increase in host survival at 50 mg/kg once daily for 5 consecutive days through oral gavage starting on day 8 post infection measured 14 days post infection; assay type: functional, organism-based; design: dose 50 mg/kg
Summary of the method: (§2)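 Female Swiss mice (n = 5 per group) were infected with 25,000 blood-form T. cruzi Tulahuen TcVI trypomastigotes and dosed orally by gavage once daily for 5 days from day 8 pi.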

Trypanosoma cruzi [11] = assay: Antitrypanosomal activity against Trypanosoma cruzi Tulahuen TcVI infected in Swiss mouse model of Chagas disease assessed as increase in host survival at 20 mg/kg once daily for 5 consecutive days through oral gavage starting on day 8 post infection measured 14 days post infection; assay type: functional, organism-based; design: dose 20 mg/kg; summary of the method: as §2
Trypanosoma cruzi [12] = assay: Antitrypanosomal activity against Trypanosoma cruzi Tulahuen TcVI infected in Swiss mouse model of Chagas disease assessed as increase in host survival at 100 mg/kg once daily for 5 consecutive days through oral gavage starting on day 8 post infection measured 14 days post infection; assay type: functional, organism-based; design: dose 100 mg/kg; summary of the method: as §2
Trypanosoma cruzi [13] = assay: Antitrypanosomal activity against Trypanosoma cruzi Tulahuen TcVI infected in Swiss mouse model of Chagas disease assessed as decrease in blood parasitemia level at 20 mg/kg once daily for 5 consecutive days through oral gavage starting on day 8 post infection measured 14 days post infection; assay type: functional; design: scale not given: the % may be the effect or the level left
Summary of the method: (§3)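 Female Swiss mice (n = 5 per group) were infected with 25,000 blood-form T. cruzi Tulahuen TcVI trypomastigotes. From day 8 post-infection, they received once-daily oral gavage for 5 consecutive days. Blood trypomastigotes/mL were counted on days 8, 9, 12 and 14 pi, and efficacy was taken as decreased parasitemia versus vehicle-treated mice on day 14.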

Trypanosoma cruzi [14] = assay: Antitrypanosomal activity against Trypanosoma cruzi Tulahuen TcVI infected in Swiss mouse model of Chagas disease assessed as decrease in blood parasitemia level at 50 mg/kg once daily for 5 consecutive days through oral gavage starting on day 8 post infection measured 14 days post infection; assay type: functional; design: scale not given: the % may be the effect or the level left; summary of the method: as §3
Trypanosoma cruzi [15] = assay: Antitrypanosomal activity against Trypanosoma cruzi Tulahuen TcVI infected in Swiss mouse model of Chagas disease assessed as decrease in blood parasitemia level at 100 mg/kg once daily for 5 consecutive days through oral gavage starting on day 8 post infection measured 14 days post infection; assay type: functional; design: scale not given: the % may be the effect or the level left; summary of the method: as §3

SMILES: CC(C)(C)C(=O)N1CCN(C(c2cncnc2)c2ccc(Cl)cc2F)CC1 (stereo not given)
- selectivity ratio [1]: > 100
- pIC50 (L6): < 4.00
- pIC50 (Trypanosoma cruzi [2]): 7.09
- pIC50 (CYP3A4/5): 5.15
- solubility kinetic [3]: 25 µg/mL (≈ 64 µM)

SMILES: CC(=O)N1CCN(C(c2ccc(Cl)cc2)c2cccnc2)CC1.O=C(O)CC(O)(CC(=O)O)C(=O)O (stereo not given)
- AUC (Mus musculus [4]): 6.2 µM·h
- half-life [5]: 102 min
- AUC (Mus musculus [6]): 9.4 µM·h
- Activity (Mus musculus [7]): Non-toxic
- AUC (Mus musculus [8]): 2.3 µM·h
- Tmax [9]: 15 min

SMILES: CS(=O)(=O)N1CCN(C(c2cccnc2)c2ccc(Cl)cc2F)CC1 (stereo not given) [listing 1 of 2 here]
- Activity (Trypanosoma cruzi [10]): Active
- Activity (Trypanosoma cruzi [11]): Active
- Activity (Trypanosoma cruzi [12]): Active

SMILES: CS(=O)(=O)N1CCN(C(c2cccnc2)c2ccc(Cl)cc2F)CC1 (stereo not given) [listing 2 of 2 here]
- Activity (Trypanosoma cruzi [13]): 73%
- selectivity ratio [1]: > 100
- pIC50 (L6): < 4.00
- pIC50 (Trypanosoma cruzi [2]): 7.46
- Activity (Trypanosoma cruzi [14]): 95%
- pIC50 (CYP3A4/5): 5.89
- solubility kinetic [3]: 12.5 µg/mL (≈ 32.6 µM)
- Activity (Trypanosoma cruzi [15]): 96%

SMILES: O=C(C1CC1)N1CCN(C(c2cccnc2)c2ccc(Cl)cc2F)CC1 (stereo not given)
- selectivity ratio [1]: > 100
- pIC50 (L6): < 4.00
- pIC50 (Trypanosoma cruzi [2]): 7.59
- pIC50 (CYP3A4/5): 5.74
- solubility kinetic [3]: 50 µg/mL (≈ 134 µM)

SMILES: CS(=O)(=O)N1CCN(C(c2cncnc2)c2ccc(C(F)(F)F)cc2F)CC1 (stereo not given)
- selectivity ratio [1]: > 100
- pIC50 (L6): < 4.00
- pIC50 (Trypanosoma cruzi [2]): 7.60
- pIC50 (CYP3A4/5): 5.25
- solubility kinetic [3]: 25 µg/mL (≈ 59.7 µM)

SMILES: Cc1csc(C(=O)N2CCN(C(c3cccnc3)c3ccc(Cl)cc3F)CC2)n1 (stereo not given)
- selectivity ratio [1]: > 100
- pIC50 (L6): 4.03
- pIC50 (Trypanosoma cruzi [2]): 7.44
- pIC50 (CYP3A4/5): 5.55
- solubility kinetic [3]: 50 µg/mL (≈ 116 µM)

SMILES: CS(=O)(=O)N1CCN(C(c2cccnc2)c2ccc(Cl)cc2F)CC1.O=C(O)CC(O)(CC(=O)O)C(=O)O (stereo not given)
- AUC (Mus musculus [4]): 60.2 µM·h
- half-life [5]: 126 min
- AUC (Mus musculus [6]): 43.7 µM·h
- Activity (Mus musculus [7]): Non-toxic
- AUC (Mus musculus [8]): 7.2 µM·h
- Tmax [9]: 15 min

SMILES: CC[C@@H]([C@H](C)O)n1ncn(-c2ccc(N3CCN(c4ccc(OC[C@@H]5CO[C@@](Cn6cncn6)(c6ccc(F)cc6F)C5)cc4)CC3)cc2)c1=O [POSACONAZOLE]
- Activity (Trypanosoma cruzi [10]): Active
- pIC50 (L6): < 4.00
- pIC50 (Trypanosoma cruzi [2]): 9.15
- Activity (Trypanosoma cruzi [12]): Active
- Activity (Trypanosoma cruzi [14]): Active
- Activity (Trypanosoma cruzi [15]): Active

SMILES: O=S(=O)(c1ccccc1)N1CCN(C(c2cccnc2)c2ccc(Cl)cc2F)CC1 (stereo not given)
- selectivity ratio [1]: > 100
- pIC50 (L6): 4.38
- pIC50 (Trypanosoma cruzi [2]): 8.10
- pIC50 (CYP3A4/5): 6.22
- solubility kinetic [3]: < 1.6 µg/mL

SMILES: CC(=O)N1CCN(C(c2ccc(Cl)cc2)c2cccnc2)CC1 (stereo not given)
- Activity (Trypanosoma cruzi [13]): inactive
- Activity (Trypanosoma cruzi [10]): Active
- Activity (Trypanosoma cruzi [11]): Active
- Activity (Trypanosoma cruzi [12]): Active
- Activity (Trypanosoma cruzi [14]): inactive
- Activity (Trypanosoma cruzi [15]): inactive
